Legend:
B2 bradykinin receptor = target: T1, B2 bradykinin receptor (Homo sapiens, UniProt P30411); experiment: Inhibition of human bradykinin B2 receptor
T1 sequence (P30411 whole entry): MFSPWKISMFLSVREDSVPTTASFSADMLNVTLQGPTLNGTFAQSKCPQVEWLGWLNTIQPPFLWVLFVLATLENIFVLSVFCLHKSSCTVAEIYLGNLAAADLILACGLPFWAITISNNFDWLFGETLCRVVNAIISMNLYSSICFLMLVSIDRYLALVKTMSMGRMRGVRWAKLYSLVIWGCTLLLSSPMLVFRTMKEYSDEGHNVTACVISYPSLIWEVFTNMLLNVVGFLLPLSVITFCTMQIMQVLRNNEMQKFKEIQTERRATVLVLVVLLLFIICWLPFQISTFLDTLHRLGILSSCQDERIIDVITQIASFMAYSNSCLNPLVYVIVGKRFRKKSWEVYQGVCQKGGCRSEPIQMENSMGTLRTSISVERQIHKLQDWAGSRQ
In short: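 Human B2 receptor expressed in CHO cells, membrane binding with 1 nM [3H]bradykinin, 2% DMSO final, 60 min at 22 °C, then filtered and counted. Nonspecific binding defined with 1 µM bradykinin. Ki reported.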

B1 bradykinin receptor [1] = target: T2, B1 bradykinin receptor (Homo sapiens, UniProt P46663); experiment: Displacement of [3H]des-Arg10 Leu9 kallidin from human bradykinin B1 receptor expressed in CHO cells; format: cell-based
T2 sequence (P46663 whole entry): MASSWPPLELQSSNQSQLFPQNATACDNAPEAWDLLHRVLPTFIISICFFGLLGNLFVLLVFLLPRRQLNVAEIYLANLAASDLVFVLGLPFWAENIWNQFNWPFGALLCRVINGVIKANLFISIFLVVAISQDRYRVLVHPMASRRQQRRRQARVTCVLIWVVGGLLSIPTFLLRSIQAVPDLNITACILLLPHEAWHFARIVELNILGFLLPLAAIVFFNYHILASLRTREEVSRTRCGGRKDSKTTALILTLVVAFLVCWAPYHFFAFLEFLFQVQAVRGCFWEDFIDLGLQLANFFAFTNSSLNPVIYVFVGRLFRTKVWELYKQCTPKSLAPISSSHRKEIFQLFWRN
In short: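 Membranes from CHO cells stably expressing human B1, used at 0.2 mg/mL protein in pH 7.4 HEPES/NaCl/KCl buffer with 100 nM enalaprilat, 140 µg/mL bacitracin and 0.1% BSA. Radioligand 0.2 nM [3H]des-arg10 leu9 kallidin, 2% DMSO final, incubated 60 min at 22 °C, then filtered and counted. Nonspecific binding defined with 1 µM des-arg10 kallidin. Ki values, at least two experiments averaged.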

[2] = Lipophilicity, Log P of the compound; format: physicochemical; details: octanol/water
human MDR1 (P-gp) = experiment: Apparent permeability in LLC-PK1 cells expressing human MDR1; format: ADME, cell-based, Sus scrofa; details: pig, LLC-PK1
In short: (§1)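 LLC-PK1 cells expressing human MDR1, grown in M199 with 10% FBS on 96-well filters and used on day 4. Equilibrated 30 min in HBSS with 1 mM HEPES, then test compound at 5 µM. 1 µM verapamil served as P-gp substrate control. Transport in both directions measured in triplicate by LC/MS/MS or scintillation.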

LLC-PK1 = experiment: Ratio of transport from basolateral to apical over apical to basolateral in LLC-PK1 cells expressing human MDR1; format: ADME, cell-based, Sus scrofa; details: pig; in short: as §1
[3] = Half life in Sprague-Dawley rat at 10 mg/kg, po and 2 mg/kg, iv; format: ADME, organism-based; details: in vivo
In short: (§2)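 Sprague-Dawley rats, n = 3, dosed orally at 10 mg/kg and iv at 2 mg/kg. F% from oral versus iv exposure; half-life in hours, clearance in mL/min/kg.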

[4] = Oral bioavailability in Sprague-Dawley rat at 10 mg/kg, po and 2 mg/kg, iv; format: ADME, organism-based; details: in vivo; in short: as §2
[5] = Clearance in Sprague-Dawley rat at 10 mg/kg, po and 2 mg/kg, iv; format: ADME, organism-based; details: in vivo; in short: as §2
B1 bradykinin receptor [6] = target: T2, B1 bradykinin receptor; experiment: Activity at human bradykinin B1 receptor assessed as inhibition of Des-arg kallidin-induced increase of cytosolic calcium in CHO cells by FLIPR; format: functional, cell-based
In short: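 CHO cells stably expressing human B1 receptor, seeded 25 000/well and grown overnight at 37 °C, then loaded 60 min at 37 °C with 4 µM fluo-3 AM and 1 mM probenecid. Antagonist added 2 min before 3 nM des-arg10 kallidin, run at 37 °C. At least eight concentrations per curve give IC50. At least two experiments averaged.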

## COC(=O)c1c(F)cccc1-c1ccc(CNC(=O)C2(NC(=O)C(Cl)Cl)CC2)c(F)c1
B2 bradykinin receptor
  IC50: > 10000 nM
B1 bradykinin receptor [1]
  Ki: 0.54 nM
[2]
  logP: 2.8
Human MDR1 (P-gp)
  Papp: 21 ×10⁻⁶ cm/s
LLC-PK1
  Ratio: 2.8

## COC(=O)c1c(F)cccc1-c1ccc([C@H](C)NC(=O)C2(NC(=O)CC(F)(F)F)CC2)c(F)c1
B1 bradykinin receptor [1]
  Ki: 22 nM

## COC(=O)c1c(F)cccc1-c1ccc([C@@H](C)NC(=O)C2(NC(C)=O)CC2)c(F)c1
B1 bradykinin receptor [1]
  Ki: 0.93 nM
Human MDR1 (P-gp)
  Papp: 21 ×10⁻⁶ cm/s
LLC-PK1
  Ratio: 8.6

## C[C@@H](NC(=O)C1(NC(=O)C(F)(F)F)CC1)c1ccc(-c2cccc(F)c2-c2nnn(C)n2)cc1F
[3]
  half-life: 0.7 h
[4]
  bioavailability: 48%
B1 bradykinin receptor [1]
  Ki: 0.6 nM
[5]
  clearance: 11 mL/min/kg
B1 bradykinin receptor [6]
  IC50: 0.65 nM

## COC(=O)c1c(F)cccc1-c1ccc(CNC(=O)C2(NC(=O)CC(F)(F)F)CC2)c(F)c1
B2 bradykinin receptor
  IC50: > 10000 nM
B1 bradykinin receptor [1]
  Ki: 0.81 nM
[2]
  logP: 2.9
Human MDR1 (P-gp)
  Papp: 23 ×10⁻⁶ cm/s
LLC-PK1
  Ratio: 18.4

## C[C@@H](NC(=O)C1(NC(=O)C(F)(F)F)CC1)c1ccc(-c2cccc(F)c2-c2nnnn2C)cc1F
B1 bradykinin receptor [1]
  Ki: 62.5 nM
Human MDR1 (P-gp)
  Papp: 19 ×10⁻⁶ cm/s
LLC-PK1
  Ratio: 15.5

## COC(=O)c1c(F)cccc1-c1ccc([C@@H](C)NC(=O)C2(NC(=O)C(F)(F)Cl)CC2)c(F)c1
B1 bradykinin receptor [1]
  Ki: 0.81 nM
Human MDR1 (P-gp)
  Papp: 34 ×10⁻⁶ cm/s
LLC-PK1
  Ratio: 2.5

## COC(=O)c1c(F)cccc1-c1ccc([C@@H](C)NC(=O)C2(NC(=O)C(F)F)CC2)c(F)c1
B1 bradykinin receptor [1]
  Ki: 0.4 nM
Human MDR1 (P-gp)
  Papp: 31 ×10⁻⁶ cm/s
LLC-PK1
  Ratio: 3.2

## CCOC(=O)c1c(Cl)cccc1-c1ccc([C@@H](C)NC(=O)C2(NC(=O)C(F)(F)F)CC2)c(F)c1
[3]
  half-life: 1.1 h
[4]
  bioavailability: 45%
B1 bradykinin receptor [1]
  Ki: 1.35 nM
[5]
  clearance: 8.4 mL/min/kg
B1 bradykinin receptor [6]
  IC50: 9.1 nM

## COC(=O)c1ccccc1-c1ccc([C@@H](C)NC(=O)C2(NC(=O)C(F)(F)F)CC2)c(F)c1
B1 bradykinin receptor [1]
  Ki: 10.3 nM
Human MDR1 (P-gp)
  Papp: 34 ×10⁻⁶ cm/s
LLC-PK1
  Ratio: 2.2

## C[C@@H](NC(=O)C1(NC(=O)C(F)(F)F)CC1)c1ccc(-c2cccc(F)c2C(F)(F)F)cc1F
[3]
  half-life: 2.6 h
[4]
  bioavailability: 30%
B1 bradykinin receptor [1]
  Ki: 1.44 nM
[5]
  clearance: 10 mL/min/kg
Human MDR1 (P-gp)
  Papp: 32 ×10⁻⁶ cm/s
B1 bradykinin receptor [6]
  IC50: 7.3 nM
LLC-PK1
  Ratio: 2

## COC(=O)c1c(F)cccc1-c1ccc([C@@H](C)NC(=O)C2(NC(=O)CC(F)(F)F)CC2)c(F)c1
[3]
  half-life: 1.44 h
[4]
  bioavailability: 14%
B1 bradykinin receptor [1]
  Ki: 0.13 nM
[5]
  clearance: 25 mL/min/kg
Human MDR1 (P-gp)
  Papp: 25 ×10⁻⁶ cm/s
LLC-PK1
  Ratio: 8.6
